Positions count from the first letter of the chain named.
How the values were obtained:
Settings in all cases: stereoisomer not certain
[1] = target: T1, OR6K3 (Homo sapiens) (UniProt Q8NGY3)
T1 sequence (whole entry): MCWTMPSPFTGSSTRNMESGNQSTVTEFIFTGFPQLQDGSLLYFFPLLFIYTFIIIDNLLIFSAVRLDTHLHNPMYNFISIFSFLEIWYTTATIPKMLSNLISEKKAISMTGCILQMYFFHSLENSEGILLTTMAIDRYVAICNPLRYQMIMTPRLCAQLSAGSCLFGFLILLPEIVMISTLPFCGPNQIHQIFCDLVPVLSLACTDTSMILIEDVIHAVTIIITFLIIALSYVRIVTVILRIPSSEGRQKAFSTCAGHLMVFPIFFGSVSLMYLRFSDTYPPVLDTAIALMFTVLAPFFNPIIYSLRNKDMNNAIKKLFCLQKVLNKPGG
Procedure, shortened: (§1)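 Transient luciferase assays in mammalian cell lines were common, though methods varied by source. The values come from published papers and their supplementary material, with extra details from the original authors when needed. Responsive refers to a measured signal the original authors judged statistically different from baseline, and non-responsive (inactive) to the remainder.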

[2] = target: T2, OR6K6 (Homo sapiens) (UniProt Q8NGW6)
T2 sequence (whole entry): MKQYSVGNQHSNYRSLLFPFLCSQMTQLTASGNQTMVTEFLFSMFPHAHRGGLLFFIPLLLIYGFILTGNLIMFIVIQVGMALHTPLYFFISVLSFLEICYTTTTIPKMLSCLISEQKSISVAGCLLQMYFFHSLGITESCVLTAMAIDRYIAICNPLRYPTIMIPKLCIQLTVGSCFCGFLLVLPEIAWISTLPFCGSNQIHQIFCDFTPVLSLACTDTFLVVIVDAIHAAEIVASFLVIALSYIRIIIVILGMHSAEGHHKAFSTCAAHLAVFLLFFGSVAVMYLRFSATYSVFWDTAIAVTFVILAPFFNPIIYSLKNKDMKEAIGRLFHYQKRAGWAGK
Procedure, shortened: as §1

[3] = target: T3, OR6M1 (Homo sapiens) (UniProt Q8NGM8)
T3 sequence (whole entry): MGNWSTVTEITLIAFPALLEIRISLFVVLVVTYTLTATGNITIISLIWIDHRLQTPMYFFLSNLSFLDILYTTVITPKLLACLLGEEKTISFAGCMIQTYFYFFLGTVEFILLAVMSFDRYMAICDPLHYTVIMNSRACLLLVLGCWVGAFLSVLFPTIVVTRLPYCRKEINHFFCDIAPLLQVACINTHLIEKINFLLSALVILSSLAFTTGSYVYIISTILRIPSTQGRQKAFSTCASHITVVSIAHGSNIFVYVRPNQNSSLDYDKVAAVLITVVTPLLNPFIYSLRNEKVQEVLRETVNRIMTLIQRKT
Procedure, shortened: as §1

[4] = target: T4, OR6N1 (Homo sapiens) (UniProt Q8NGY5)
T4 sequence (whole entry): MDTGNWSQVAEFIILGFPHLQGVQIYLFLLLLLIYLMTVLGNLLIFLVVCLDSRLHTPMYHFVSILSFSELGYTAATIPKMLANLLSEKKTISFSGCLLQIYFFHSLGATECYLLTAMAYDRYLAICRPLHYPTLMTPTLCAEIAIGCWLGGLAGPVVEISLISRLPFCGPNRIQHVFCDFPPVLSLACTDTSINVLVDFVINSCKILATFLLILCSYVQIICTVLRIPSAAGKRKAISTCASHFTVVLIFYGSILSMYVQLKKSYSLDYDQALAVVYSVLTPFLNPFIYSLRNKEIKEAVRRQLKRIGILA
Procedure, shortened: as §1

[5] = target: T5, OR6N2 (Homo sapiens) (UniProt Q8NGY6)
T5 sequence (whole entry): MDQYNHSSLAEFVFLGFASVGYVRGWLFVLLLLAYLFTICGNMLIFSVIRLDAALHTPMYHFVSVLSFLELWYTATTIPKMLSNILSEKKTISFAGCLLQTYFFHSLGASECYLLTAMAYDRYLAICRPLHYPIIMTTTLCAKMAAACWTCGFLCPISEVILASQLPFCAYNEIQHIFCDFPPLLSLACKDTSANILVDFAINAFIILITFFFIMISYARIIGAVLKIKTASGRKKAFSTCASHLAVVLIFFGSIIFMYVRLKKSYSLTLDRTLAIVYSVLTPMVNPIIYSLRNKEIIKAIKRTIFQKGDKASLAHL
Procedure, shortened: as §1

[6] = target: T6, OR6P1 (Homo sapiens) (UniProt Q8NGX9)
T6 sequence (whole entry): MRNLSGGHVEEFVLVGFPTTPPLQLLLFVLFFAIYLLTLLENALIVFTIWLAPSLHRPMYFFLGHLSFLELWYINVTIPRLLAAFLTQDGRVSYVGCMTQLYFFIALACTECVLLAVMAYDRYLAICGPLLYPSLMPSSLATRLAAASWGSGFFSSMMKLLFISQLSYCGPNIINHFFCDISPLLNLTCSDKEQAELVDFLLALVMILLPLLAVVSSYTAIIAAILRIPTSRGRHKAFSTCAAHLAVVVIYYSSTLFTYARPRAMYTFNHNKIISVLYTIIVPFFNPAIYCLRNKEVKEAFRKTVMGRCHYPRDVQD
Procedure, shortened: as §1

[7] = target: T7, OR6Q1 (Homo sapiens) (UniProt Q8NGQ2)
T7 sequence (whole entry): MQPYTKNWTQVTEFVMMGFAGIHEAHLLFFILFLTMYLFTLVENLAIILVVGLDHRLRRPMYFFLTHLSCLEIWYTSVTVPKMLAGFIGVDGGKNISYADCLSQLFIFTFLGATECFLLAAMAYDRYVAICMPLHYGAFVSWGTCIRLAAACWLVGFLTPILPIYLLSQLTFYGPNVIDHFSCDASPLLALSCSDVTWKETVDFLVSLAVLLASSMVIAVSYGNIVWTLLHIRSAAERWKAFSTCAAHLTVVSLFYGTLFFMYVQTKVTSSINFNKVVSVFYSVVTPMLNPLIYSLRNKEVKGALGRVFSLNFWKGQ
Procedure, shortened: as §1

[8] = target: T8, OR6S1 (Homo sapiens) (UniProt Q8NH40)
T8 sequence (whole entry): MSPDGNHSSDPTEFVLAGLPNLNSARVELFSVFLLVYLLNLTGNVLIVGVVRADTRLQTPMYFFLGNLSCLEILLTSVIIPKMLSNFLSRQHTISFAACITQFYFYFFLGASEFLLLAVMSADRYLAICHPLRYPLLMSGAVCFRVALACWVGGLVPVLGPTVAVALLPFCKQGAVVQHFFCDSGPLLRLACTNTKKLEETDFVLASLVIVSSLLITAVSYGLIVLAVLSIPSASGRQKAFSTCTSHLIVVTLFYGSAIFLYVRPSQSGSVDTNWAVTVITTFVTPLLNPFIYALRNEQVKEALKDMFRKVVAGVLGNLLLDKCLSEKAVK
Procedure, shortened: as §1

[9] = target: T9, OR6T1 (Homo sapiens) (UniProt Q8NGN1)
T9 sequence (whole entry): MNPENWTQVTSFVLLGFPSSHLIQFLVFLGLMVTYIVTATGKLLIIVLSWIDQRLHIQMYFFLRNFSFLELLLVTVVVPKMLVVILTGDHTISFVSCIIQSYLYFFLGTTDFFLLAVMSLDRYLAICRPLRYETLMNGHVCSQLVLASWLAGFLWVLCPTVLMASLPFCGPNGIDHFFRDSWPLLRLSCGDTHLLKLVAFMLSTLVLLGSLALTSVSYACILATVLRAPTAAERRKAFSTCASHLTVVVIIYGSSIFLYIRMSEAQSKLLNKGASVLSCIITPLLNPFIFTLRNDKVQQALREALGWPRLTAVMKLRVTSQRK
Procedure, shortened: as §1

[10] = target: T10, OR6V1 (Homo sapiens) (UniProt Q8N148)
T10 sequence (whole entry): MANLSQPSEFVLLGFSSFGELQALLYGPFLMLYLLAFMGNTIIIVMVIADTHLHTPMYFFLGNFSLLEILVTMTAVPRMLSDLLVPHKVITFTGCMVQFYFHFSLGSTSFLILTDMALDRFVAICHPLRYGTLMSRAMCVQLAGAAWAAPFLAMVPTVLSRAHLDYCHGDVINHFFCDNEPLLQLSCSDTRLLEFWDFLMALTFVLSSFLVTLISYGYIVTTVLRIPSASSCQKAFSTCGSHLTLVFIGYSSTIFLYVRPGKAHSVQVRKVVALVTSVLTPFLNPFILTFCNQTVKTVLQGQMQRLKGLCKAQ
Procedure, shortened: as §1

[11] = target: T11, OR6X1 (Homo sapiens) (UniProt Q8NH79)
T11 sequence (whole entry): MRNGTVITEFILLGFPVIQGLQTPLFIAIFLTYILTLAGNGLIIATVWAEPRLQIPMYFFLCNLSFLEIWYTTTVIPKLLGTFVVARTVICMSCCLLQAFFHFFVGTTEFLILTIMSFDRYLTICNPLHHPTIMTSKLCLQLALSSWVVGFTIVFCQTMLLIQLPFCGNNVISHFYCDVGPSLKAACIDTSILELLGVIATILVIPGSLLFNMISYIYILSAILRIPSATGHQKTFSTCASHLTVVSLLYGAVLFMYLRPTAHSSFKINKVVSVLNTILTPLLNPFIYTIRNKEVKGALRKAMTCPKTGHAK
Procedure, shortened: as §1

[12] = target: T12, OR6Y1 (Homo sapiens) (UniProt Q8NGX8)
T12 sequence (whole entry): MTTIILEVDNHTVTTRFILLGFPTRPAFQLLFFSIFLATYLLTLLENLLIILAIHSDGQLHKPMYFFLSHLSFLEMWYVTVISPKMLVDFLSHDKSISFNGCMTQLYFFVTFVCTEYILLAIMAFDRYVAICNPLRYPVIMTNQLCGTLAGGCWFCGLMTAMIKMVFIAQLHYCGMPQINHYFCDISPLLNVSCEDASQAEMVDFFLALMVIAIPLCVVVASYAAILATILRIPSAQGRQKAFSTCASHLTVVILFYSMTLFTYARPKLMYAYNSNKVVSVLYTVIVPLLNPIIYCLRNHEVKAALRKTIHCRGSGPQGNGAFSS
Procedure, shortened: as §1

[13] = target: T13, OR7A10 (Homo sapiens) (UniProt O76100)
T13 sequence (whole entry): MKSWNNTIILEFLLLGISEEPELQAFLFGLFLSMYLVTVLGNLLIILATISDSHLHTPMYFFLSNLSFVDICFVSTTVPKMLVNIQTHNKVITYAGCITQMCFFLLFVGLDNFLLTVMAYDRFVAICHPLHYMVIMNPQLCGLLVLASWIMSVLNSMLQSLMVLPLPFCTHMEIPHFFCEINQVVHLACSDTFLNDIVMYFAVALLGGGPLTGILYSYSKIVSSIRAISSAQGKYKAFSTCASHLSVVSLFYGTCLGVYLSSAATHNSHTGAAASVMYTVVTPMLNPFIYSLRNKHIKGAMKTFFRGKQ
Procedure, shortened: as §1

[14] = target: T14, OR7A17 (Homo sapiens) (UniProt O14581)
T14 sequence (whole entry): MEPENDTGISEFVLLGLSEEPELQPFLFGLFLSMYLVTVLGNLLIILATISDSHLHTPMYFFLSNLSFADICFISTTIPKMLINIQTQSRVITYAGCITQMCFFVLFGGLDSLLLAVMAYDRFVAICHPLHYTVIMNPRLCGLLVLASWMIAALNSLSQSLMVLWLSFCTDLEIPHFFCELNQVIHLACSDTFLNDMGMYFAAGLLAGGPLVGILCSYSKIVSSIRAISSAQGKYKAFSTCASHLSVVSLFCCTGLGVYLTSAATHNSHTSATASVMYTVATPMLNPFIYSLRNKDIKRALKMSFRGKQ
Procedure, shortened: as §1

[15] = target: T15, OR7A5 (Homo sapiens) (UniProt Q15622)
T15 sequence (whole entry): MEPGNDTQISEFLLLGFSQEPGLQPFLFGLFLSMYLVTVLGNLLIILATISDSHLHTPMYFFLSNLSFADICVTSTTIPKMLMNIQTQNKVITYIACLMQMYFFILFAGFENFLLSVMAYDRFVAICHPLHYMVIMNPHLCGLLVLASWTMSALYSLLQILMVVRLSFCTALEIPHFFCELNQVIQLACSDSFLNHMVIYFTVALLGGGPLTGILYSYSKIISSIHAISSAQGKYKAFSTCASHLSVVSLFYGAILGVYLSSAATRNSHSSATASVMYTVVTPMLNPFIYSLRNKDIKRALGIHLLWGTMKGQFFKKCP
Procedure, shortened: as §1

[16] = system: T16, OR6K3
T16 sequence (whole entry): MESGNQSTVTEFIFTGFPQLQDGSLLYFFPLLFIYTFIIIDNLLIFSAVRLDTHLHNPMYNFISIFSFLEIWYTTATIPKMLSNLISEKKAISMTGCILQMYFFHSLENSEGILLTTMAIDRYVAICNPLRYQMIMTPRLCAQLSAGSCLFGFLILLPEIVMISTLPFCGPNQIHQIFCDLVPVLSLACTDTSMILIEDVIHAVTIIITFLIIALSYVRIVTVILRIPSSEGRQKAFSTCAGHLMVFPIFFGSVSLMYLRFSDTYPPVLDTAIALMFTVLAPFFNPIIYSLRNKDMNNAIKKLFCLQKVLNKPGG
Procedure, shortened: as §1

[17] = system: T17, OR6M1 R224C
T17 sequence (whole entry): T3 sequence (whole entry) with R224C
Procedure, shortened: as §1

[18] = system: T18, OR6M1 T276K
T18 sequence (whole entry): T3 sequence (whole entry) with T276K
Procedure, shortened: as §1

[19] = system: T19, OR6S1 T42I V156I
T19 sequence (whole entry): T8 sequence (whole entry) with T42I, V156I
Procedure, shortened: as §1

[20] = system: T20, OR6T1 N2D
T20 sequence (whole entry): T9 sequence (whole entry) with N2D
Procedure, shortened: as §1

Measured: odorant receptor agonist call

CC(CO)CS (centres undefined)
inactive: [1] | [2] | [3] | [4] | [5] | [6] | [7] | [8] | [9] | [10] | [11] | [12] | [13] | [14] | [15]

CC1CCCCCCCCCCCCC(=O)C1 (centres undefined)
inactive: [1] | [2] | [3] | [4] | [5] | [6] | [7] | [8] | [9] | [10] | [11] | [12] | [13] | [14] | [15]

CCCC(S)CCOC(C)=O (centres undefined)
inactive: [16] | [2] | [3] | [17] | [18] | [4] | [5] | [6] | [7] | [8] | [19] | [9] | [20] | [10] | [11] | [12] | [13] | [14] | [15]

CCCCC(S)C(C)CO (centres undefined)
active: [15]
inactive: [1] | [2] | [3] | [4] | [5] | [6] | [7] | [8] | [9] | [10] | [11] | [12] | [13] | [14]

Source: the M2OR odorant receptor database
